Measured values reported in ChEMBL document CHEMBL1156729, “Novel synthesis and pharmacological evaluation as alpha2-adrenoceptor ligands of O-phenylisouronium salts” (Bioorg Med Chem, 2008).

Experiment: Displacement of [3H]RX821002 from alpha2 adrenoceptor in human prefrontal cortex neural membrane
Type: tissue-based
Procedure, shortened: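 Postmortem human PFC P2 membranes (homogenized in 5 mM Tris–HCl pH 7.4, 1 mM MgCl2, 0.25 M sucrose; stored at −70 °C) incubated in 50 mM Tris–HCl pH 7.5 with 1 nM [3H]RX821002 and competitor (10 concentrations) 30 min at 25 °C. Bound ligand separated by GF/C filtration and counted by scintillation. Non-specific binding with 10^-5 M adrenaline. Ki by one-site nonlinear regression, expressed as pKi.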

pKi | Compound
9.04 | COC1(C2=NCCN2)COc2ccccc2O1 (stereo unspecified)
4.94 | N=C(N)Oc1ccc(Sc2ccc(O)cc2)cc1
7.11 | N=C(N)Nc1ccc2c(c1)CCCC2
5.09 | Cc1ccc(OC(=N)N)cc1
4.98 | N=C(N)Oc1ccc(Cc2ccc(O)cc2)cc1
5.1 | N=C(N)Oc1ccc(Sc2ccc(OC(=N)N)cc2)cc1
4.49 | N=C(N)Oc1ccc(Oc2ccc(O)cc2)cc1
5.35 | N=C(N)Oc1ccc2c(c1)CCCC2
4.72 | N=C(N)Oc1ccc(Oc2ccc(OC(=N)N)cc2)cc1
5.27 | N=C(N)Oc1ccc2c(c1)CCC2
5.4 | N=C(N)Oc1ccc(Cc2ccc(OC(=N)N)cc2)cc1
